PLC-beta3 inh: PLC-beta3 (human) inhibition, primary screen | Q01970 | Purified PLC-beta3, fluorogenic substrate, fluorescence | 370,000 tested, 0.18% active | inhibition, % at 12.2 µM; in the data active = inhibition above about 11%
PLCg1 inh: PLC-gamma1 (human) inhibition, primary screen. P19174. purified PLC-gamma1, fluorogenic substrate, fluorescence. inhibition, % at 12.2 µM. 370,000 tested, 0.84% active; in the data active = inhibition above about 9.5%
Target sequence (P19174 whole entry, looked up): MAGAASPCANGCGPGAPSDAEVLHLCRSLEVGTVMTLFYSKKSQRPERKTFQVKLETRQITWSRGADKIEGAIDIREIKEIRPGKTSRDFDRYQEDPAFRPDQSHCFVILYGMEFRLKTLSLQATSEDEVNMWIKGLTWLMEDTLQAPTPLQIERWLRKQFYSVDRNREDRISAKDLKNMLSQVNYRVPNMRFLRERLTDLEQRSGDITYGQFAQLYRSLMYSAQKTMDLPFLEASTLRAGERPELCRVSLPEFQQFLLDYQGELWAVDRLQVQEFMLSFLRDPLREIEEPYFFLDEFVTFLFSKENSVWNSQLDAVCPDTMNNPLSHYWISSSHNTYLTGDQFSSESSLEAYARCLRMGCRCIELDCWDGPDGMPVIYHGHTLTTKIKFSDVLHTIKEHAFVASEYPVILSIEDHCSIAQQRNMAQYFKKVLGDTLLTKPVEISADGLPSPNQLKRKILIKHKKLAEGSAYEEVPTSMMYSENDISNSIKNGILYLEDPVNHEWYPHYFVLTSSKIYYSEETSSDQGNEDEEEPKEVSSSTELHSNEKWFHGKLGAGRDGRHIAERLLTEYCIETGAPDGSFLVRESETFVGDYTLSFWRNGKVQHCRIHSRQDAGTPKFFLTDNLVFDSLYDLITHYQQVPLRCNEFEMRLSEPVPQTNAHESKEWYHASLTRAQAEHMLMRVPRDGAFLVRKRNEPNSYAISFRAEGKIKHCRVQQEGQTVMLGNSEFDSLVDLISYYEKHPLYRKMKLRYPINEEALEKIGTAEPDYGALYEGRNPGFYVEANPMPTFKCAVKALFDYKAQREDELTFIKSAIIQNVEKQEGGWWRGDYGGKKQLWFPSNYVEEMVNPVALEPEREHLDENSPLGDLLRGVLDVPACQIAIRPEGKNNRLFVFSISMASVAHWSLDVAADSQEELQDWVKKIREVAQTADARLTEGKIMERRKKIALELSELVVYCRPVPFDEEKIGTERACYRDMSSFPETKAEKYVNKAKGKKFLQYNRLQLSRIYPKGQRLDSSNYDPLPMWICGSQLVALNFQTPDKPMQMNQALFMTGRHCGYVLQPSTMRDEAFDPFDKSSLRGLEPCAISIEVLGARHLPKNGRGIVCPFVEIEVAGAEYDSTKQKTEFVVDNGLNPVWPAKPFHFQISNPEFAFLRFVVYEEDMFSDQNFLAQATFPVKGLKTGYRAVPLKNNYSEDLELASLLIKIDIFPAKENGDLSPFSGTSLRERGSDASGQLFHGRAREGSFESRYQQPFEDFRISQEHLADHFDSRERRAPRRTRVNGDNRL
PvdQ acylase: blocks Pseudomonas aeruginosa PvdQ acylase activity; 340,000 tested, 0.063% active; AID 488965; inhibition, % at 10 µM; purified PvdQ acylase, fluorescence plate reader; in the data active = inhibition above about 30%, passing the limit was not always enough
IMP-1 inhibitor: blocks Pseudomonas aeruginosa IMP-1 metallo-beta-lactamase; purified IMP-1, nitrocefin hydrolysis, epi-absorbance fluorescence; inhibition, % at 5.6 µM; 290,000 tested, 0.45% active; AID 1556;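 active = inhibition above the mean plus 3 SD of all compounds in the same screening run, cut at about 4.5% in these data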
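System – purified recombinant IMP-1 beta-lactamase · Input – IMP-1 dispensed at 0.2 nM · Timing – 15 min preincubation plus 25 min reaction at 25 °C · Signal – Epi-absorbance fluorescence, 480 nm excitation, 530 nm emission · Measure – percent IMP-1 inhibition derived from blank-referenced optical density · Controls – Enzyme-plus-DMSO low control, enzyme-free DMSO high control · Replication – singlicate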
VIM-2 inh: inhibitors of Pseudomonas aeruginosa VIM-2 metallo-beta-lactamase; purified VIM-2, nitrocefin hydrolysis, epi-absorbance fluorescence; inhibition, % at 5.6 µM; 290,000 tested, 0.89% active; AID 1527;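 active = inhibition above the mean of all tested compounds plus 3 SD, cutoff set per screening run, cut at about 7.5% in these data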;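 also: red hydrolysis product quenches plate fluorescence so inhibitors raise well fluorescence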
Each line names hits and unclear results; the compound was inactive in the other large screens. Hits are enriched below; roughly 2% of the tested compounds scored in any of these assays.

O=C(CCN1C(=O)C2C3C=CC(C4CC34)C2C1=O)Oc1ccccc1 (centres undefined)	none
CCCc1cc(=O)oc2cc(C)cc(OCC(=O)Nc3cccnc3)c12	VIM-2 inh 12
CCC(=O)c1ccccc1OCCCCn1cncn1	IMP-1 inhibitor 8.4
Cc1coc2c(C)c3oc(=O)c(CCC(=O)N4C[C@H]5C[C@@H](C4)c4cccc(=O)n4C5)c(C)c3cc12	VIM-2 inh 7.7
CCn1c2ccccc2c2cc(NC(=O)COC(=O)c3ccc(F)cc3Cl)ccc21	none (no result: PvdQ acylase, IMP-1 inhibitor, VIM-2 inh)
CC(=O)Nc1sc(C)c(C)c1C(=O)OCC(=O)NCc1ccc(Cl)cc1	PLCg1 inh 12 (no result: IMP-1 inhibitor, VIM-2 inh)
Cc1cccc(NC(=O)Cc2ccc(-c3ccccc3)cc2)n1	IMP-1 inhibitor 12
CCOC(=O)CC(C#N)c1cn(C)c2ccccc12 (centres undefined)	PvdQ acylase 38
CCOC(=O)[C@@]12CCCC3=C1N(CCC3)C(=O)[C@H]2CC(=O)NCc1cccs1	none (no result: PvdQ acylase, IMP-1 inhibitor, VIM-2 inh)
C=CCOc1ccccc1/C=c1\sc2nc(=O)c(C)nn2c1=O	IMP-1 inhibitor 9.2 (no result: PLC-beta3 inh, PLCg1 inh)
Cc1cc2nc(/N=C(\N)NC(=O)C(C)C)nc(C)c2cc1C	none
COC(=O)[C@]12C[C@H](CC(=O)NCc3ccc(OC)c(OC)c3)C(=O)N(Cc3ccccc3)C1=C[C@H](C(C)(C)C)O[C@@H]2C	none (no result: PvdQ acylase, IMP-1 inhibitor, VIM-2 inh)
Cc1ccc(Cn2nnc3c2-c2ccccc2S(=O)(=O)N(C2CC2)C3)cc1	none (no result: PvdQ acylase, IMP-1 inhibitor, VIM-2 inh)
O=C(O)CC12CSc3[nH]c(=O)sc3C1c1ccccc1OC2=O (centres undefined)	IMP-1 inhibitor 6.4 (no result: PLC-beta3 inh, PLCg1 inh, PvdQ acylase)
CCN(CC)CCSc1nnc2c3ccccc3n(CCc3ccccc3)c2n1	VIM-2 inh 11
O=C(NC1CC1)C1=NOC(CNc2ncc(C(F)(F)F)cc2Cl)C1 (centres undefined)	none
COC(=O)c1cc(OC)c(OC)cc1NC(=O)CCc1ccc(C)o1	none
Cc1ccc(C(=O)O)cc1N1C(=O)c2cccc3c([N+](=O)[O-])ccc(c23)C1=O	IMP-1 inhibitor 6.1
O=C1/C(=C/c2ccncc2)SC(=S)N1Cc1ccccc1	IMP-1 inhibitor 6.2
COc1ccccc1CCn1cnc(-c2ccc(F)cc2F)c1CC(C)C	none (no result: PvdQ acylase, IMP-1 inhibitor, VIM-2 inh)
Cc1ccc(N(C)C(=O)CCS(=O)(=O)c2ccc3c(c2)oc(=O)n3C)cc1	none
COC(=O)[C@H](C(C)C)N1CCc2nnn(Cc3ccc(C)cc3)c2-c2cc(F)ccc2S1(=O)=O	none (no result: PvdQ acylase, IMP-1 inhibitor, VIM-2 inh)
CC(C)S(=O)(=O)N1CCCC(C(=O)c2cccc(Cl)c2)C1 (centres undefined)	IMP-1 inhibitor 40
COc1cccc(-n2c(SCC(N)=O)nnc2-c2ccncc2)c1	none
CC(=O)N1CCc2cc(S(=O)(=O)NC3CCN(C(=O)OCc4ccccc4)CC3)ccc21	none (no result: PvdQ acylase, IMP-1 inhibitor, VIM-2 inh)
Cn1c2ccccc2c2nnc(SCC(=O)NC3CCCC3)nc21	VIM-2 inh 9.2
COc1cccc(NC(=O)Cn2c3ccc(F)cc3c3nc4n(c(=O)c32)CCCS4)c1	IMP-1 inhibitor 6.5
CCN=C1S/C(=C\c2ccc(O)c(OCC)c2)C(=O)N1CC	none
C#CCCC(=O)O[C@H]1CCC[C@@]2(C(=O)N(Cc3ccccc3)c3ccccc32)[C@H]1NC(=O)CCc1ccccc1	none (no result: PvdQ acylase, IMP-1 inhibitor, VIM-2 inh)
COc1ccccc1-c1nc2s/c(=C\c3cccs3)c(=O)n2n1	none
COc1cc2cc(CN(CCCN3CCOCC3)C(=O)Nc3ccc(F)cc3)c(=O)[nH]c2cc1OC	VIM-2 inh 8.8
Cc1cccc2c3nc4ccccc4nc3n(C)c12	VIM-2 inh 9.7
Cc1cc(NC(=O)Nc2ccc(F)c(Cl)c2)no1	PvdQ acylase 44
Cc1ccc(NC(=O)c2cc(Cl)ccc2[N+](=O)[O-])cc1C	none
CCOC(=O)c1cnc2c(C)c(Cl)ccc2c1N1CCOCC1	none
Cc1cc(C)c2c(N)c3cccc(C)c3nc2n1	VIM-2 inh 18
Oc1c(C=Nc2cccc3cccnc23)sc2ccccc12	VIM-2 inh 9.7 (no result: PvdQ acylase)
CN(/N=C/c1cc(Cl)ccc1O)C1=NS(=O)(=O)c2ccccc21	VIM-2 inh 10
Clc1ccccc1-c1nnc2sc(-c3ccncc3)nn12	none
COC(=O)c1cc(OC)c(OC)cc1NC(=O)c1ccc(C)o1	VIM-2 inh 9.2 (no result: PLC-beta3 inh, PLCg1 inh)
CNc1ncc(Cc2ccccc2)s1	IMP-1 inhibitor 40
O=C(Cc1ccc(-c2ccccc2)cc1)Nc1ncccc1O	IMP-1 inhibitor 33
COc1ccc(-c2nnc(SCc3c(F)cccc3F)n2N)cc1	none (no result: PvdQ acylase, IMP-1 inhibitor, VIM-2 inh)
CCC(=O)c1ccc(OCCn2cncn2)cc1	none
COc1ccc(S(=O)(=O)N2CCOCC2)cc1NC(=O)Cc1coc2cc(C)c(C)cc12	IMP-1 inhibitor 71
Cc1ccc(Cn2cc(CCC(=O)O)c3ccccc32)cc1	IMP-1 inhibitor 13
CC(C)(O)c1[nH]c2ccc(C#N)cc2c1C(C)(C)O	IMP-1 inhibitor 4.9 (no result: PvdQ acylase)
CCCCCn1nnnc1C1(C)CSCC(=O)N1Cc1ccco1 (centres undefined)	none (no result: PvdQ acylase, IMP-1 inhibitor, VIM-2 inh)
Cc1nc2c(c(=O)c3ccccc3n2C)c(=O)n1-c1ccc(F)cc1	VIM-2 inh 8.0
O=C(Nc1ccc(F)cc1)OCc1cn(Cc2ccccc2Cl)nn1	none (no result: PvdQ acylase, IMP-1 inhibitor, VIM-2 inh)
COCc1cc(N2CCNC[C@@H]2C)ccc1N1CCN(Cc2ccccc2)[C@H](C)C1	none (no result: PvdQ acylase, IMP-1 inhibitor, VIM-2 inh)
C[C@@H]1CCCCCCCCC(=O)OCCN(C(=O)OC(C)(C)C)[C@H](C)CCCCCCCCC(=O)OCCN1C(=O)OC(C)(C)C	PLC-beta3 inh 13 (no result: IMP-1 inhibitor, VIM-2 inh)
COc1cccc(CNC(=O)COC(=O)c2c(NC(C)=O)sc(C)c2C)c1	none (no result: IMP-1 inhibitor, VIM-2 inh)
COc1ccc(CN2CCCC(C(=O)c3cccc(OC(C)C)c3)C2)cc1Cn1cccn1 (centres undefined)	PvdQ acylase 33
COc1ccc(C2=Nn3c(nnc3-c3ccco3)SC2)cc1	VIM-2 inh 9.8
COc1cccc(C=C2SC(=S)N(Cc3ccco3)C2=O)c1OC	none (no result: PvdQ acylase, IMP-1 inhibitor, VIM-2 inh)
COC(=O)CNC(=O)c1cn(-c2ccc(C)c(C)c2)c(=O)c2ccccc12	none
O=S1(=O)c2ccc(N3CCCC3)cc2Oc2ccccc2CN1Cc1cn(Cc2ccc(C(F)(F)F)cc2)nn1	none (no result: PvdQ acylase, IMP-1 inhibitor, VIM-2 inh)
Fc1ccc(-c2cc(C(F)(F)F)nc(-n3cccn3)n2)cc1	none
COC(=O)c1ccc(-c2nc3ccccc3[nH]2)cc1	PvdQ acylase 40
CCCOc1ccccc1/C=C1/C(=O)ON=C1C	VIM-2 inh 8.2
COC(=O)[C@]12C[C@H](CC(=O)NCc3ccc(OC)c(OC)c3)C(=O)N(Cc3cccc4ccccc34)C1=C[C@H](C(C)(C)C)O[C@@H]2C	none (no result: PvdQ acylase, IMP-1 inhibitor, VIM-2 inh)
COc1ccc(CN2C(=O)[C@]3(NCCc4c3[nH]c3ccc(OC)cc43)c3cc(F)ccc32)cc1	none (no result: PvdQ acylase, IMP-1 inhibitor, VIM-2 inh)
CCC(C(=O)Nc1ccccc1N1CCCC1)c1cccc(Cl)c1 (centres undefined)	none (no result: PvdQ acylase, IMP-1 inhibitor, VIM-2 inh)
